Experimental data published in ChEMBL document CHEMBL1137539, “Synthesis and in vitro evaluation of 5-arylidene-3-hydroxyalkyl-2-phenylimino-4-thiazolidinones with antidegenerative activity on human chondrocyte cultures” (Bioorg Med Chem, 2007).
The source made the active and inactive calls. The rule behind the calls is not given here.

Tests used:
Homo sapiens [1] = species on record: Homo sapiens; assay: Inhibition of IL1-beta induced nitrite production in human articular chondrocytes at 10 ug/ml after 120 hrs; format: functional, cell-based
Homo sapiens [2] = species on record: Homo sapiens; assay: Inhibition of IL1-beta induced PGE2 production in human articular chondrocytes at 10 ug/ml to 100 ug/ml; format: functional, cell-based
Summary of the method: (§1)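 Human articular chondrocytes came from cartilage taken at femoral neck fracture surgery and were isolated by enzymatic digestion. After 24 h in culture they were exposed to compound (10, 50, 100 µg/mL) with IL-1β (10 ng/mL). Supernatant was collected at 120 h and PGE2 was quantified by enzyme immunoassay (detection limit 1 pg/mL). Values are means with SEM.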

Homo sapiens [3] = species on record: Homo sapiens; assay: Inhibition of IL1-beta induced glycosaminoglycans depletion in human articular chondrocytes 10 ug/ml to 100 ug/ml; format: functional, cell-based
Summary of the method: (§2)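 Cartilage from femoral neck fracture patients was digested enzymatically to give chondrocytes. After 24 h the cells received compound at 10, 50 and 100 µg/mL together with IL-1β at 10 ng/mL. Total GAGs released into the medium were measured at 120 h and expressed as µg/mL, mean with SEM.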

Homo sapiens [4] = species on record: Homo sapiens; assay: Inhibition of IL1-beta induced nitrite production in human articular chondrocytes at 100 ug/ml after 120 hrs; format: functional, cell-based
Homo sapiens [5] = species on record: Homo sapiens; assay: Inhibition of IL1-beta induced nitrite production in human articular chondrocytes at 50 ug/ml after 120 hrs; format: functional, cell-based
[6] = Toxicity in human articular chondrocytes assessed as reduction of tetrazolium salt metabolism after 120 hrs by MTT assay; format: cell-based
Summary of the method: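 Enzymatically isolated human articular chondrocytes were treated with compound (10, 50, 100 µg/mL) plus IL-1β (10 ng/mL). Viability was measured at 120 h by MTT cleavage by mitochondrial dehydrogenases and read as absorbance, mean with SEM.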

Homo sapiens [7] = species on record: Homo sapiens; assay: Inhibition of IL1-beta induced MMP3 secretion in human articular chondrocytes at 10 ug/ml to 100 ug/ml; format: functional, cell-based
Summary of the method: (§3)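 Chondrocytes were isolated from human articular cartilage taken at femoral neck fracture surgery, by sequential hyaluronidase, pronase and collagenase digestion, then cultured. After 24 h they were treated with test compound (10, 50 and 100 µg/mL) plus IL-1β (10 ng/mL). Supernatants were collected at 120 h and MMP-3 was measured by ELISA (detection limit 1 ng/mL). Values are means with SEM.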

[8] = Inhibition of IL1-beta induced glycosaminoglycans depletion in human articular chondrocytes at 100 ug/ml; format: functional; summary of the method: as §2
[9] = Inhibition of IL1-beta induced MMP3 secretion in human articular chondrocytes at 100 ug/ml; format: functional; summary of the method: as §3
[10] = Inhibition of IL1-beta induced PGE2 production in human articular chondrocytes at 100 ug/ml; format: functional; summary of the method: as §1

Compound | Activity (Homo sapiens [1]) | Activity (Homo sapiens [2]) | Activity (Homo sapiens [3]) | Activity (Homo sapiens [4]) | Activity (Homo sapiens [5]) | Activity [6] | Activity (Homo sapiens [7]) | Activity [8] [ng/mL] | Activity [9] [ng/mL] | Activity [10] [ng/mL]
COc1cccc(/C=C2\S/C(=N\c3ccccc3)N(CCCO)C2=O)c1 | Active | Active | Active | Active | Active | Non-toxic | – | – | – | –
CSc1ccc(/C=C2\S/C(=N\c3ccccc3)N(CCCO)C2=O)cc1 | Active | Active | Active | Active | Active | Non-toxic | – | – | – | –
O=C1/C(=C/c2ccc(Cl)cc2)S/C(=N\c2ccccc2)N1CCCO | Active | Active | Active | Active | Active | Non-toxic | – | – | – | –
COc1ccc(/C=C2\S/C(=N\c3ccccc3)N(CCCO)C2=O)cc1 | Active | Active | Active | Active | Active | Non-toxic | Active | – | – | –
CSc1ccc(/C=C2\S/C(=N\c3ccccc3)N(CCO)C2=O)cc1 | Active | Active | – | Active | Active | Non-toxic | – | 339000 | – | –
CS(=O)(=O)c1ccc(/C=C2\S/C(=N\c3ccccc3)N(CCO)C2=O)cc1 | Active | Active | Active | Active | Active | Non-toxic | – | – | – | –
COc1ccc2c(c1)c(CC(=O)O)c(C)n2C(=O)c1ccc(Cl)cc1 [INDOMETHACIN] | – | – | – | – | – | – | – | – | 62.64 | –
CCCN1C(=O)/C(=C/c2cccc(OC)c2)S/C1=N\c1ccccc1 | Active | Active | – | Active | Active | – | – | – | – | –
COc1ccc(/C=C2\S/C(=N\c3ccccc3)N(CCO)C2=O)cc1 | Active | Active | Active | Active | Active | Non-toxic | – | – | – | –
COc1cccc(/C=C2\S/C(=N\c3ccccc3)N(CCO)C2=O)c1 | Active | Active | Active | Active | Active | Non-toxic | – | – | – | –
CS(=O)(=O)c1ccc(/C=C2\S/C(=N\c3ccccc3)N(CCCO)C2=O)cc1 | Active | – | Active | Active | Active | Non-toxic | – | – | – | 53.22
O=C1/C(=C/c2ccc(Cl)cc2)S/C(=N\c2ccccc2)N1CCO | Active | Active | Active | Active | Active | Non-toxic | – | – | – | –
